Measurements reported in ChEMBL document CHEMBL1123873, “N-(heterocyclic alkyl)pyrido[2,1-b]quinazoline-8-carboxamides as orally active antiallergy agents” (J Med Chem, 1987).

What was measured:
[1] = molecular target: T1, Thromboxane-A synthase (Homo sapiens, UniProt P24557); test: Inhibition of human platelet thromboxane synthase (TXA2) was determined in human platelets
T1 sequence (P24557 whole entry): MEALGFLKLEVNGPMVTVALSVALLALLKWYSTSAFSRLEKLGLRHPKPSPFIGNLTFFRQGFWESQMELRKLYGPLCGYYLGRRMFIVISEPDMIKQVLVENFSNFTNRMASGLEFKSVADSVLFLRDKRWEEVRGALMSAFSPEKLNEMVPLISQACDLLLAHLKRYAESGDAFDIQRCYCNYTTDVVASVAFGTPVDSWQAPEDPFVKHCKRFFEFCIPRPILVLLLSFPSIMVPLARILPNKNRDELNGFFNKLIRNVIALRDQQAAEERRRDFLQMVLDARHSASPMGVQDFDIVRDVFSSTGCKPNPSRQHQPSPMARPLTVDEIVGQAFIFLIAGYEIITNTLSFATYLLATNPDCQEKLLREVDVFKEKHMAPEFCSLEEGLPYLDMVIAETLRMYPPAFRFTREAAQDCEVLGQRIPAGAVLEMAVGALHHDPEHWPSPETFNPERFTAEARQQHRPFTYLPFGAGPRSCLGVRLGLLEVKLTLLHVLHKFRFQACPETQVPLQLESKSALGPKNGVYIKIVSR
In short: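 The enzyme source was microsomal fractions of human platelets. Conversion of [14C]PGH2 to [14C]TXB2 ran 2 min at 22 °C and was then stopped. Products were ether-extracted, separated by TLC and counted. Compounds were tested in triplicate at three log-spaced concentrations, and IC50 was obtained by linear regression.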

[2] = species on record: Cavia porcellus; test: Evaluated for inhibition of slow reacting substance of anaphylaxis (SRS-A) induced contractions in guinea pig ileum strips; assay type: functional
In short: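 Guinea pig ileum strips were contracted with SRS-A at 5.0 units/mL, the level giving 50% of maximal contraction. Each compound was tested in duplicate at three concentrations giving 10–90% inhibition. IC50 was obtained by linear regression.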

[3] = test system: Rattus norvegicus; test: Compound was evaluated in vivo by rat passive cutaneous anaphylaxis test (PCA)after oral administration; details: read-out: ID50 (the source's name)
[4] = test system: Cavia porcellus; test: In vivo inhibition of LTE4 (leukotriene)-induced bronchoconstrictions in guinea pig and percent inhibition was reported at 10 mg/Kg administered intravenously; assay type: functional; details: iv
In short: (§1)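 Guinea pigs pretreated with propranolol were challenged with LTE4. The drug was given either 10 mg/kg iv 30 s before challenge or 100 mg/kg orally 2 h before. Bronchoconstriction was scored as percent inhibition versus control animals. Oral ID50 was calculated from varying oral doses.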

[5] = test system: Rattus norvegicus; test: In vivo inhibition of LTE4 (leukotriene)-induced skin wheal formation in rat and percent inhibition was reported at 100 mg/Kg administered perorally; details: po
[6] = test system: Cavia porcellus; test: In vivo inhibition of LTE4 (leukotriene)-induced bronchoconstrictions in guinea pig and percent inhibition was reported at 100 mg/Kg administered perorally; assay type: functional; details: po; in short: as §1
[7] = test system: Rattus norvegicus; test: In vivo inhibition of LTE4 (leukotriene)-induced skin wheal formation in rat and percent inhibition was reported at 10 mg/Kg administered intravenously; details: iv
[8] = test system: Rattus norvegicus; test: In vivo inhibition of LTE4 (leukotriene)-induced skin wheal formation in rat
[9] = test system: Cavia porcellus; test: In vivo inhibition of LTE4 (leukotriene)-induced bronchoconstrictions in guinea pig and ID50 was reported perorally; assay type: functional; in short: as §1
[10] = test system: Rattus norvegicus; test: In vivo inhibition of LTE4 (leukotriene)-induced skin wheal formation in rat; remark: listed apart in the source
[11] = species on record: Cavia porcellus; test: Ability to inhibit bronchoconstriction in guinea pig induced by platelet activating factor
[12] = species on record: Cavia porcellus; test: Ability to inhibit bronchoconstriction in guinea pig induced by histamine
[13] = species on record: Cavia porcellus; test: Ability to inhibit bronchoconstriction induced in actively sensitized guinea pig by antigen-induced de novo biosynthesis of SRS-A; assay type: functional
[14] = test system: Rattus norvegicus; test: Compound was evaluated in vivo by rat passive cutaneous anaphylaxis test (PCA) after oral administration; assay type: functional
[15] = test system: Cavia porcellus; test: (§2) In vivo inhibition of LTE4 (leukotriene)-induced administration; assay type: functional
[16] = test system: Rattus norvegicus; test: In vivo inhibition of LTE4 (leukotriene)-induced skin wheal formation in rat determined after (po) administration of a dose of 100 mg/Kg
[17] = test system: Cavia porcellus; test: In vivo inhibition of LTE4 (leukotriene)-induced bronchoconstrictions in guinea pig after oral administration; assay type: functional; in short: as §1
[18] = test system: Cavia porcellus; test: as §2; assay type: functional; remark: listed apart in the source
[19] = test system: Rattus norvegicus; test: In vivo inhibition of LTE4 (leukotriene)-induced skin wheal formation in rat determined after (iv) administration of a dose of 10 mg/kg

| SMILES | IC50 [1] [nM] | IC50 [2] [nM] | other results |
| --- | --- | --- | --- |
| CC(C)c1ccc2nc3ccc(C(=O)NCCCCc4cncnc4)cn3c(=O)c2c1 | 200 | 5000 |  |
| O=C(NCCCCc1cccnc1)c1ccc2nc3ccccc3c(=O)n2c1 | 20 | 5000 |  |
| CC(C)c1ccc2nc3ccc(C(=O)O)cn3c(=O)c2c1 |  |  | ED50 [3]: 0.45 mg/kg |
| Cc1ccc2nc3ccc(C(=O)NCCCCc4cccnc4)cn3c(=O)c2c1 | 100 | 5000 |  |
| O=C(O)c1ccc(OCCn2ccnc2)cc1 [DAZOXIBEN] |  | > 10000 | inhibition in vivo at 10 mg/kg [4]: 88%; inhibition in vivo at 100 mg/kg [5]: 11%; inhibition in vivo at 100 mg/kg [6]: 81%; inhibition in vivo at 10 mg/kg [7]: 9% |
| CC(C)c1ccc2nc3ccc(C(=O)NCCSCc4cccnc4)cn3c(=O)c2c1 | 600 | 5000 |  |
| O=C(NCCCCc1cccnc1)c1ccc2nc3ccc(Br)cc3c(=O)n2c1 | 100 | > 10000 |  |
| CC(C)c1ccc2nc3ccc(C(=O)NCCCCCCCc4cccnc4)cn3c(=O)c2c1 | 200 | > 10000 |  |
| CC(C)c1ccc2nc3ccc(C(=O)NCCCCCCc4cccnc4)cn3c(=O)c2c1 |  | 1000 | inhibition in vivo at 10 mg/kg [4]: 71%; inhibition in vivo at 100 mg/kg [5]: 62%; inhibition in vivo at 100 mg/kg [6]: 28%; inhibition in vivo at 10 mg/kg [7]: 70% |
| CC(C)c1ccc2nc3ccc(C(=O)N(C)CCCCc4cccnc4)cn3c(=O)c2c1 | 600 | 1000 |  |
| CC(C)c1ccc2nc3ccc(C(=O)NCCCCc4ccccn4)cn3c(=O)c2c1 | > 10000 | 1000 |  |
| CC(C)c1ccc2nc3ccc(C(=O)NCCCCc4ccncc4)cn3c(=O)c2c1.Cl.Cl | 100 | 1000 | inhibition in vivo at 10 mg/kg [4]: 89%; inhibition in vivo at 100 mg/kg [5]: 63%; IC50 [8]: 90 mg/kg; ID50 mg/kg [9]: 57; inhibition in vivo at 100 mg/kg [6]: 73%; inhibition in vivo at 10 mg/kg [7]: 54% |
| O=C(NCCCCc1cccnc1)c1ccc2nc3cc(Cl)ccc3c(=O)n2c1 | 20 | 8000 |  |
| CC(C)c1ccc2nc3ccc(C(=O)NCCCCn4ccnc4)cn3c(=O)c2c1.Cl.Cl | 200 | 1000 | inhibition in vivo at 10 mg/kg [4]: 87%; IC50 [10]: 46 mg/kg; inhibition in vivo at 100 mg/kg [5]: 63%; ID50 mg/kg [9]: 47; inhibition in vivo at 100 mg/kg [6]: 87%; inhibition in vivo at 10 mg/kg [7]: 26%; ID50 mg/kg [11]: 13; ID50 mg/kg [12]: 39; ID50 mg/kg [13]: 50; ID50 mg/kg [14]: 20 |
| COc1ccc2c(=O)n3cc(C(=O)NCCCCc4cccnc4)ccc3nc2c1 | 20 | > 10000 |  |
| CC(C)c1ccc2nc3ccc(C(=O)NCCc4cccnc4)cn3c(=O)c2c1 | 4000 | 10000 |  |
| CC(C)Oc1ccc2nc3ccc(C(=O)NCCCCc4cccnc4)cn3c(=O)c2c1 | 60 | 10000 |  |
| CC(C)c1ccc2nc3ccc(C(=O)NCCCCc4cccnc4)cn3c(=O)c2c1 | 200 | 1000 | Inhibition [15]: 76%; inhibition in vivo at 100 mg/kg [16]: 61%; IC50 [8]: 70 mg/kg; ID50 mg/kg [17]: 60; Inhibition [18]: 94%; inhibition in vivo at 10 mg/kg [19]: 60% |
| CC(C)c1ccc2nc3ccc(C(=O)NC(C)(C)CCCc4cccnc4)cn3c(=O)c2c1 | 500 | 5000 |  |
| Cc1nccn1CCCCNC(=O)c1ccc2nc3ccc(C(C)C)cc3c(=O)n2c1 | 5000 | 9000 |  |
| O=C(NCCCCc1cccnc1)c1ccc2nc3ccc(O)cc3c(=O)n2c1 | 50 | 3000 |  |
| COc1ccc2nc3ccc(C(=O)NCCCCc4cccnc4)cn3c(=O)c2c1 | 200 | 10000 |  |
| Cc1cc2nc3ccc(C(=O)NCCCCc4cccnc4)cn3c(=O)c2cc1C | 100 | 7000 |  |
| CC(C)c1ccc2nc3ccc(C(=O)NCCCCOc4cccnc4)cn3c(=O)c2c1.Cl.Cl | 50 | 800 | inhibition in vivo at 10 mg/kg [4]: 94%; inhibition in vivo at 100 mg/kg [5]: 56%; IC50 [8]: 100 mg/kg; inhibition in vivo at 100 mg/kg [6]: 60%; inhibition in vivo at 10 mg/kg [7]: 64% |
| CC(C)c1ccc2nc3ccc(C(=O)NCCCCCc4cccnc4)cn3c(=O)c2c1.Cl.Cl | 100 | 1000 | Inhibition [15]: 21%; inhibition in vivo at 100 mg/kg [5]: 65%; inhibition in vivo at 10 mg/kg [7]: 61%; Inhibition [18]: 84% |
| CC(CCc1cccnc1)NC(=O)c1ccc2nc3ccc(C(C)C)cc3c(=O)n2c1 (centres undefined) | 300 | 5000 |  |
| O=C(NCCCCc1cccnc1)c1ccc2nc3cc4c(cc3c(=O)n2c1)CCCC4 | 300 | 9000 |  |
| CCCc1c(OCC(O)COc2ccc3c(=O)cc(C(=O)O)oc3c2CCC)ccc(C(C)=O)c1O (centres undefined) [FPL-55712] | 10000 |  | inhibition in vivo at 10 mg/kg [4]: 98%; inhibition in vivo at 100 mg/kg [5]: 2%; inhibition in vivo at 100 mg/kg [6]: 23%; inhibition in vivo at 10 mg/kg [7]: 88% |
| CC(CCCc1cccnc1)NC(=O)c1ccc2nc3ccc(C(C)C)cc3c(=O)n2c1 (centres undefined) | 1000 | 8000 |  |
| CC(C)c1ccc2nc3ccc(C(=O)NCCCc4cccnc4)cn3c(=O)c2c1 | 100 | 5000 |  |
